Our source for the MIC values is PMC7932028 (European journal of medicinal chemistry, 2020).

In the assay the test system is S. aureus strain 29213. The experiment in a line: Whole cell growth inhibition. Type of assay: cell-based. Conditions: Staphylococcus aureus, 29213, 18 h, read-out: MIC (whole cell growth inhibition). In short, it runs like this:
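Racemic test compounds were assayed against CLSI-standardized S. aureus cultures. Growth was scored by turbidity at 600 nm and by visual inspection. The MIC was taken as the lowest concentration with no growth after 18 h incubation. There were n = 2 independent assays, each with duplicate technical replicates, and values are given with SEM.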

In brackets after ≈: the same amount, converted by molar mass.

In general, MIC refers to the least concentration at which growth counts as inhibited. Regarding `CCCC1c2cc(C)c(C)cc2C=NN1C(=O)/C=C/c1cc(Cc2cnc(N)nc2N)cc(OC)c1OC` (racemic) [13b, (±)-(E)-3-(5-((2,4-Diaminopyrimidin-5-yl)methyl)-2,3-dimethoxyphenyl)-1-(6,7-dimethyl-1-propylphthalazin-2(1H)-yl) prop-2-en-1-one], the minimum inhibitory concentration (MIC) lay within 0.5 to 1 µg/mL (≈ 0.972 to 1.94 µM). On to `CCCC1c2ccccc2C=NN1C(=O)/C=C/c1cc(Cc2cnc(N)nc2N)cc(OC)c1OC` (stereo not drawn) [11a], for which the MIC was 0.0625 to 0.25 µg/mL (≈ 0.128 to 0.514 µM).

Turning to `COc1cc(Cc2cnc(N)nc2N)cc(/C=C/C(=O)N2N=Cc3ccccc3C2c2ccc(C)cc2)c1OC` (stereo not drawn) [11j], the minimum inhibitory concentration (MIC) fell in the range of 0.046 to 0.187 µg/mL (≈ 0.086 to 0.35 µM).
